In brackets after ≈: the same amount, converted by molar mass.
Assays:
Format in all cases: functional
Staphylococcus aureus [1] = assay: Antibacterial activity against 10^5 CFU/mL Staphylococcus aureus RN4220 assessed as inhibition of bacterial growth after 24 hrs by microtiter enzyme-linked immunosorbent assay; conditions: RN4220, 24 h
Staphylococcus aureus [2] = assay: Antibacterial activity against 10^5 CFU/mL Staphylococcus aureus KCTC 503 assessed as inhibition of bacterial growth after 24 hrs by microtiter enzyme-linked immunosorbent assay; conditions: KCTC 503, 24 h
Escherichia coli [3] = assay: Antibacterial activity against 10^5 CFU/mL Escherichia coli 1356 assessed as inhibition of bacterial growth after 24 hrs by microtiter enzyme-linked immunosorbent assay; conditions: Escherichia coli, 1356, 24 h
Escherichia coli [4] = assay: Antibacterial activity against 10^5 CFU/mL Escherichia coli 1682 assessed as inhibition of bacterial growth after 24 hrs by microtiter enzyme-linked immunosorbent assay; conditions: Escherichia coli, 1682, 24 h
Staphylococcus aureus [5] = assay: Antibacterial activity against 10^5 CFU/mL methicillin-resistant Staphylococcus aureus CCARM 3167 assessed as inhibition of bacterial growth after 24 hrs by microtiter enzyme-linked immunosorbent assay; conditions: CCARM 3167, 24 h
In short: (§1)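 Broth microdilution MIC. Bacteria grown to mid-log phase in Mueller-Hinton broth, diluted 1000-fold, and inoculated at 10⁵ CFU/mL in MHB, 0.2 mL/well in 96-well plates. Compounds dissolved in DMSO, final DMSO not exceeding 0.05%, in serial dilutions. Oxacillin and norfloxacin served as positive controls. MIC is the lowest concentration giving complete growth inhibition after 24 h at 37 °C.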

Staphylococcus aureus [6] = assay: Antibacterial activity against 10^5 CFU/mL methicillin-resistant Staphylococcus aureus CCARM 3506 assessed as inhibition of bacterial growth after 24 hrs by microtiter enzyme-linked immunosorbent assay; conditions: CCARM 3506, 24 h; in short: as §1
Staphylococcus aureus [7] = assay: Antibacterial activity against 10^5 CFU/mL quinolone-resistant Staphylococcus aureus CCARM 3505 assessed as inhibition of bacterial growth after 24 hrs by microtiter enzyme-linked immunosorbent assay; conditions: CCARM 3505, 24 h; in short: as §1
Staphylococcus aureus [8] = assay: Antibacterial activity against 10^5 CFU/mL quinolone-resistant Staphylococcus aureus CCARM 3519 assessed as inhibition of bacterial growth after 24 hrs by microtiter enzyme-linked immunosorbent assay; conditions: CCARM 3519, 24 h; in short: as §1

Row | Compound | MIC (Staphylococcus aureus [1]) [µg/mL] | MIC (Staphylococcus aureus [2]) [µg/mL] | MIC (Escherichia coli [3]) [µg/mL] | MIC (Escherichia coli [4]) [µg/mL] | MIC (Staphylococcus aureus [5]) [µg/mL] | MIC (Staphylococcus aureus [6]) [µg/mL] | MIC (Staphylococcus aureus [7]) [µg/mL] | MIC (Staphylococcus aureus [8]) [µg/mL]
1 | CCn1cc(C(=O)O)c(=O)c2cc(F)c(N3CCNCC3)cc21 [NORFLOXACIN] | 2 (≈ 6.26 µM) | 2 (≈ 6.26 µM) | 16 (≈ 50.1 µM) | 16 (≈ 50.1 µM) | 8 (≈ 25.1 µM) | 4 (≈ 12.5 µM) | > 64 | > 64
2 | O=C(O)c1ccc(CN2C(=O)S/C(=C\c3ccc(/C=C/C(=O)c4ccccc4Cl)cc3)C2=O)cc1 | 1 (≈ 1.98 µM) | 2 (≈ 3.97 µM) | > 64 | > 64 | 1 (≈ 1.98 µM) | 1 (≈ 1.98 µM) | 2 (≈ 3.97 µM) | 2 (≈ 3.97 µM)
3 | COC(=O)c1ccc(CN2C(=O)S/C(=C\c3ccc(/C=C/C(=O)c4ccccc4Br)cc3)C2=O)cc1 | > 64 | > 64 | > 64 | > 64 |  |  |  | 
4 | COc1ccc(C(=O)/C=C/c2ccc(/C=C3\SC(=O)N(Cc4ccc(C(=O)O)cc4)C3=O)cc2)cc1 | > 64 | > 64 | > 64 | > 64 |  |  |  | 
5 | COC(=O)c1ccc(CN2C(=O)S/C(=C\c3ccc(/C=C/C(=O)c4ccc(O)cc4)cc3)C2=O)cc1 | > 64 | > 64 | > 64 | > 64 |  |  |  | 
6 | COC(=O)c1ccc(CN2C(=O)S/C(=C\c3ccc(/C=C/C(=O)c4ccc5ccccc5c4)cc3)C2=O)cc1 | > 64 | > 64 | > 64 | > 64 |  |  |  | 
7 | Cc1onc(-c2ccccc2)c1C(=O)N[C@@H]1C(=O)N2[C@@H]1SC(C)(C)[C@@H]2C(=O)O [OXACILLIN] | 1 (≈ 2.49 µM) | 1 (≈ 2.49 µM) | > 64 | > 64 | > 64 | > 64 | 1 (≈ 2.49 µM) | 1 (≈ 2.49 µM)
8 | O=C(O)c1ccc(CN2C(=O)S/C(=C\c3ccc(/C=C/C(=O)c4ccc(Cl)cc4)cc3)C2=O)cc1 | > 64 | > 64 | > 64 | > 64 |  |  |  | 
9 | O=C(O)c1ccc(CN2C(=O)S/C(=C\c3ccc(/C=C/C(=O)c4ccc(O)cc4)cc3)C2=O)cc1 | > 64 | > 64 | > 64 | > 64 |  |  |  | 
10 | COC(=O)c1ccc(CN2C(=O)S/C(=C\c3ccc(/C=C/C(=O)c4ccccc4)cc3)C2=O)cc1 | > 64 | > 64 | > 64 | > 64 |  |  |  | 

Second part, led by results:

Row | MIC (Staphylococcus aureus [1]) [µg/mL] | MIC (Staphylococcus aureus [2]) [µg/mL] | MIC (Escherichia coli [3]) [µg/mL] | MIC (Escherichia coli [4]) [µg/mL] | Compound | MIC (Staphylococcus aureus [5]) [µg/mL] | MIC (Staphylococcus aureus [6]) [µg/mL] | MIC (Staphylococcus aureus [7]) [µg/mL] | MIC (Staphylococcus aureus [8]) [µg/mL]
11 | > 64 | > 64 | > 64 | > 64 | O=C(O)c1ccc(CN2C(=O)S/C(=C\c3ccc(/C=C/C(=O)c4ccccc4F)cc3)C2=O)cc1 |  |  |  | 
12 | > 64 | > 64 | > 64 | > 64 | O=C(O)c1ccc(CN2C(=O)S/C(=C\c3ccc(/C=C/C(=O)c4ccc(Br)cc4)cc3)C2=O)cc1 |  |  |  | 
13 | > 64 | > 64 | > 64 | > 64 | COC(=O)c1ccc(CN2C(=O)S/C(=C\c3ccc(/C=C/C(=O)c4ccccc4F)cc3)C2=O)cc1 |  |  |  | 
14 | > 64 | > 64 | > 64 | > 64 | COC(=O)c1ccc(CN2C(=O)S/C(=C\c3ccc(/C=C/C(=O)c4ccc(Br)cc4)cc3)C2=O)cc1 |  |  |  | 
15 | > 64 | > 64 | > 64 | > 64 | O=C(O)c1ccc(CN2C(=O)S/C(=C\c3ccc(/C=C/C(=O)c4cccc(Cl)c4)cc3)C2=O)cc1 |  |  |  | 
16 | > 64 | > 64 | > 64 | > 64 | COC(=O)c1ccc(CN2C(=O)S/C(=C\c3ccc(/C=C/C(=O)c4cccc(OC)c4)cc3)C2=O)cc1 |  |  |  | 
17 | > 64 | > 64 | > 64 | > 64 | COC(=O)c1ccc(CN2C(=O)S/C(=C\c3ccc(/C=C/C(=O)c4ccc(C)cc4C)cc3)C2=O)cc1 |  |  |  | 
18 | > 64 | > 64 | > 64 | > 64 | O=C(O)c1ccc(CN2C(=O)S/C(=C\c3ccc(/C=C/C(=O)c4ccc(F)cc4)cc3)C2=O)cc1 |  |  |  | 
19 | > 64 | > 64 | > 64 | > 64 | COC(=O)c1ccc(CN2C(=O)S/C(=C\c3ccc(/C=C/C(=O)c4ccc(F)cc4)cc3)C2=O)cc1 |  |  |  | 
20 | > 64 | > 64 | > 64 | > 64 | COC(=O)c1ccc(CN2C(=O)S/C(=C\c3ccc(/C=C/C(=O)c4ccccc4OC)cc3)C2=O)cc1 |  |  |  | 
